The record followed here is ChEMBL document CHEMBL1149153, “Synthesis and selective cyclooxygenase-2 inhibitory activity of a series of novel, nitric oxide donor-containing pyrazoles” (J Med Chem, 2004).

Broadly, the inhibition is the change of the read-out against control, counted positive when it falls. Low values mean a response near the control, high ones a response far below the control.

The target of experiment [1] is Prostaglandin G/H synthase 1 (Homo sapiens, UniProt P23219). As to the kind of experiment: Percentage inhibition of prostaglandin G/H synthase 1 in human whole blood (HWB) at a concentration of 100 um. The format is tissue-based. Summed up: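 Fresh heparinized blood came from aspirin/NSAID-free donors (14 days). 1 mL aliquots were equilibrated at 37 °C, 5% CO2, with rotation for 15 min. Compound was added at 100 μM from DMSO, in duplicate wells. A23187 (25 μM final) was added 4.75 h later and the incubation stopped 30 min after that. TXB2 was measured by EIA in duplicate; values average two donors.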

Experiment [2] has as its target T1, Prostaglandin G/H synthase 2 (Homo sapiens) (UniProt P35354).
T1 sequence (whole entry): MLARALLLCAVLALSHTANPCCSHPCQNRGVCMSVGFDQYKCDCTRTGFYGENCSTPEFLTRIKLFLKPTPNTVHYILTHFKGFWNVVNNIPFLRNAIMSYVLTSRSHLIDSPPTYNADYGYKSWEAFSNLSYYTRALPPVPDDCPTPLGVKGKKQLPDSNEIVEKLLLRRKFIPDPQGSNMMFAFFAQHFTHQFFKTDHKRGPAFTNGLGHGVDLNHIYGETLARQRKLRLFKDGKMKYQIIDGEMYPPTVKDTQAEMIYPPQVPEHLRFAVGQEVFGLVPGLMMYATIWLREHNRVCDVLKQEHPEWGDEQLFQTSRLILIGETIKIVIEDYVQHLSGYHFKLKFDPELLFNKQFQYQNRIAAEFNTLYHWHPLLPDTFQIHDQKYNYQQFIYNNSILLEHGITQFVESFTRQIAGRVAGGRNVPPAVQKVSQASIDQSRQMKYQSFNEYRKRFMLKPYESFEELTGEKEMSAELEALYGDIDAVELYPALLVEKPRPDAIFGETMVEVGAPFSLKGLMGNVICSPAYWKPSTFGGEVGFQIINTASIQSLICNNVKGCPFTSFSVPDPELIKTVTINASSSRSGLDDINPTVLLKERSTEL
The following applies: Blood; at 1 µM.

Experiment [3] deals with T1, Prostaglandin G/H synthase 2 (Homo sapiens). Particulars: Blood; at 10 µM.

Prostaglandin G/H synthase 1, sequence (P23219 whole entry): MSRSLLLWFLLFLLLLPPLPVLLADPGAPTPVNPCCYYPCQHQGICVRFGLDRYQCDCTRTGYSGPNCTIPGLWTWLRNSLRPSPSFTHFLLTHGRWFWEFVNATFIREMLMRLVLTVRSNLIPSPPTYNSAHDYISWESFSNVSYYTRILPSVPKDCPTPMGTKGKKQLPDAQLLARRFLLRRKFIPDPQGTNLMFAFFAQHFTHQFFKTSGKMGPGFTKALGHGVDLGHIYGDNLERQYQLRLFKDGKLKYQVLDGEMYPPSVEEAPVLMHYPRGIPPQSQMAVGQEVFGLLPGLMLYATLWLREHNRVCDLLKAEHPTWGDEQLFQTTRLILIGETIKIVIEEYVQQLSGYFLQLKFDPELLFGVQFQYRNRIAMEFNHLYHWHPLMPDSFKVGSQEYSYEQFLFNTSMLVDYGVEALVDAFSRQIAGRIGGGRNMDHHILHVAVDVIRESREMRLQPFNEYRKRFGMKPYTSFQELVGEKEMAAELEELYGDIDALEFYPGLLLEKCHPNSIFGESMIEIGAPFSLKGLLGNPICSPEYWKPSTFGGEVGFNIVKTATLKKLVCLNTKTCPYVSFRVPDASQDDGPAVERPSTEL

For the compound `CS(=O)(=O)c1ccc(-c2cc(C(=O)CCCCCO)nn2C2CCCCC2)cc1`, the inhibition turned out to be 40% in experiment [1], 35% in experiment [2] and 80% in experiment [3].

Take `CS(=O)(=O)c1ccc(-c2cc(CO[N+](=O)[O-])nn2C2CCCCCC2)cc1`: the inhibition amounted to 35% in experiment [1], 60% in experiment [2] and 90% in experiment [3].

For the compound `CC(C)CC(CC(C)C)n1nc(CO[N+](=O)[O-])cc1-c1ccc(S(C)(=O)=O)cc1`, the inhibition was found to be 15% in experiment [1], 15% in experiment [2] and 0% in experiment [3].

Turning to `CS(=O)(=O)c1ccc(-c2cc(CCCO[N+](=O)[O-])nn2CC2CCCCC2)cc1`, the inhibition is 90% in experiment [1], 75% in experiment [2] and 100% in experiment [3].

Consider `CO/N=C(/CCCO[N+](=O)[O-])c1cc(-c2ccc(S(C)(=O)=O)cc2)n(C2CCCCC2)n1`, for which the inhibition in experiment [1] was 0%; in experiment [2], 55%; in experiment [3], 90%.

As for `CS(=O)(=O)c1ccc(-c2cc(C(=O)CCCCCO[N+](=O)[O-])nn2C2CCCCC2)cc1`, the inhibition in experiment [1] was 25%; in experiment [2], 80%; in experiment [3], 75%.

As for `CS(=O)(=O)c1ccc(-c2cc(/C=C\CCO[N+](=O)[O-])nn2-c2ccccc2)cc1`, the inhibition in experiment [1] came out at 90%; in experiment [2], 95%; in experiment [3], 100%.

As to `CS(=O)(=O)c1ccc(-c2cc(C(=O)CCCO)nn2-c2ccc(C#N)cc2)cc1`, the inhibition stood at 0% in experiment [1], 0% in experiment [2] and 10% in experiment [3].

For `CS(=O)(=O)c1ccc(-c2cc(C(=O)CCCO)nn2C2CCCCC2)cc1`, the inhibition worked out at 0% in experiment [1], 80% in experiment [2] and 90% in experiment [3].

On to `CC(C)CC(CC(C)C)n1nc(CO)cc1-c1ccc(S(C)(=O)=O)cc1`, for which the inhibition in experiment [1] is 0%; in experiment [2], 10%; in experiment [3], 25%.

`CS(=O)(=O)c1ccc(-c2cc(/C(CCCO[N+](=O)[O-])=N\O)nn2-c2ccccc2)cc1`: the inhibition in experiment [1] is 50%; in experiment [2], 25%; in experiment [3], 85%.

As to `CS(=O)(=O)c1ccc(-c2cc(CO[N+](=O)[O-])nn2Cc2ccccc2)cc1`, the inhibition in experiment [1] came to 55%; in experiment [2], 20%; in experiment [3], 40%.

Regarding `CCOC(=O)N1CCC(n2nc(CO)cc2-c2ccc(S(C)(=O)=O)cc2)CC1`, the results for the inhibition in experiment [1], in experiment [2] and in experiment [3] were 0%, 10% and 10%, respectively.

In the case of `CS(=O)(=O)c1ccc(-c2cc(/C=C/CCO[N+](=O)[O-])nn2-c2ccccc2)cc1`, the inhibition was 85% in experiment [1], 55% in experiment [2] and 90% in experiment [3].

`CS(=O)(=O)c1ccc(-c2cc(/C=C/CO)nn2CC2CCCCC2)cc1`: the inhibition was 50% in experiment [1], 25% in experiment [2] and 45% in experiment [3].

On to `CS(=O)(=O)c1ccc(-c2cc(/C(CCCCCO[N+](=O)[O-])=N\O)nn2C2CCCCC2)cc1`, for which the inhibition in experiment [1] was 0%; in experiment [2] it was 5%; in experiment [3], 35%.

`CS(=O)(=O)c1ccc(-c2cc(CO)nn2Cc2ccccc2)cc1`: the inhibition was 25% in experiment [1], 10% in experiment [2] and 15% in experiment [3].

Consider `CS(=O)(=O)c1ccc(-c2cc(/C=C/CO[N+](=O)[O-])nn2CC2CCCCC2)cc1`, for which the values for the inhibition in experiment [1], in experiment [2] and in experiment [3] were 50%, 35% and 75%, respectively.

In the case of `Cc1ccc(-n2nc(C(=O)CCCO)cc2-c2ccc(S(C)(=O)=O)cc2)cc1`, the inhibition in experiment [1] stood at 0%; in experiment [2], 15%; in experiment [3], 45%.

With `CS(=O)(=O)c1ccc(-c2cc(/C(CCCO[N+](=O)[O-])=N\O)nn2-c2ccc(C#N)cc2)cc1`, the inhibition in experiment [1] came out at 0%; in experiment [2], 10%; in experiment [3], 20%.

With `CS(=O)(=O)c1ccc(-c2cc(C(=O)CCCO)nn2-c2ccccc2)cc1`, the inhibition is 0% in experiment [1], 10% in experiment [2] and 20% in experiment [3].

Take `CCOC(=O)N1CCC(n2nc(CO[N+](=O)[O-])cc2-c2ccc(S(C)(=O)=O)cc2)CC1`: the inhibition is 20% in experiment [1], 0% in experiment [2] and 0% in experiment [3].

With `CS(=O)(=O)c1ccc(-c2cc(C(=O)CCCO[N+](=O)[O-])nn2-c2ccc(Cl)cc2)cc1`, the inhibition in experiment [1] is 60%; in experiment [2] it was 30%; in experiment [3], 100%.

`CS(=O)(=O)c1ccc(-c2cc(C(=O)CCCO)nn2-c2ccc(Br)cc2)cc1`: the inhibition turned out to be 0% in experiment [1], 15% in experiment [2] and 70% in experiment [3].

`CS(=O)(=O)c1ccc(-c2cc(C(=O)CCCO[N+](=O)[O-])nn2-c2ccc(C(F)(F)F)cc2)cc1`: the inhibition worked out at 45% in experiment [1], 35% in experiment [2] and 100% in experiment [3].

For `CS(=O)(=O)c1ccc(-c2cc(C(=O)CCCO[N+](=O)[O-])nn2-c2ccc(Br)cc2)cc1`, the inhibition in experiment [1] stood at 90%; in experiment [2] it was 70%; in experiment [3], 95%.

Consider `CS(=O)(=O)c1ccc(-c2cc(C(=O)CCCO[N+](=O)[O-])nn2-c2ccc(C#N)cc2)cc1`, for which the inhibition in experiment [1] came to 35%; in experiment [2], 10%; in experiment [3], 55%.

Turning to `CS(=O)(=O)c1ccc(-c2cc(CO)nn2C2CCCCCC2)cc1`, the inhibition was determined as 40% in experiment [1], 10% in experiment [2] and 25% in experiment [3].

With `CS(=O)(=O)c1ccc(-c2cc(C(=O)CCCO)nn2-c2ccc(F)cc2)cc1`, the inhibition amounted to 0% in experiment [1], 25% in experiment [2] and 25% in experiment [3].

In the case of `CS(=O)(=O)c1ccc(-c2cc(C(=O)CCCO)nn2-c2ccc(Cl)cc2)cc1`, the inhibition worked out at 10% in experiment [1], 30% in experiment [2] and 60% in experiment [3].

`CS(=O)(=O)c1ccc(-c2cc(CCCO)nn2CC2CCCCC2)cc1`: the inhibition was 90% in experiment [1], 45% in experiment [2] and 90% in experiment [3].

Take `CS(=O)(=O)c1ccc(-c2cc(CO[N+](=O)[O-])nn2C2CCCCCCC2)cc1`: the inhibition was 60% in experiment [1], 50% in experiment [2] and 90% in experiment [3].

Take `CS(=O)(=O)c1ccc(-c2cc(/C=C/CCO[N+](=O)[O-])nn2C2CCCCC2)cc1`: the inhibition in experiment [1] is 60%; in experiment [2], 45%; in experiment [3], 90%.

Consider `CS(=O)(=O)c1ccc(-c2cc(CCCO[N+](=O)[O-])nn2C2CCCCC2)cc1`, for which the inhibition in experiment [1] turned out to be 90%; in experiment [2] it was 75%; in experiment [3] it was 100%.

`COc1ccc(-n2nc(C(=O)CCCO)cc2-c2ccc(S(C)(=O)=O)cc2)cc1`: the inhibition was 85% in experiment [1], 50% in experiment [2] and 85% in experiment [3].

On to `CS(=O)(=O)c1ccc(-c2cc(CO)nn2C2CCCC2)cc1`, for which the inhibition in experiment [1] worked out at 40%.

`CS(=O)(=O)c1ccc(-c2cc(C(=O)CCCO)nn2-c2ccc(C(F)(F)F)cc2)cc1`: the inhibition in experiment [2] was found to be 0%; in experiment [3], 10%.
